# Published values gathered from unrelated publications.
# Target: Serine/threonine-protein kinase PAK 4 (PAK4, Homo sapiens, UniProt O96013)
SMILES,test,setting,endpoint,value
Nc1nc(NC2CCCCC2)sc1C(=O)c1ccccc1,"enzyme activity, inhibitor",10 µM,remaining activity,88%
Nc1ncnc2occ(-c3ccc(NC(=O)Nc4cc(C(F)(F)F)ccc4F)cc3)c12,"cell-free assay, inhibitor",20 µM,remaining signal,61%
FC(F)(F)Oc1cccc(-c2cnc3ccc(-c4ccncc4)nn23)c1,"enzyme activity, inhibitor, radiometric",1 µM,activity vs control,81%
Nc1cnc(N2CCc3cc(S(=O)(=O)Nc4c(F)cc(Cl)cc4F)cc(N4CCCC4=O)c32)nc1,"cell-free assay, competition with immobilised ligand",1 µM,remaining binding,89%
Oc1cccc(-c2nc(N3CCOCC3)c3oc4ncccc4c3n2)c1,"enzyme activity, inhibitor",10 µM,remaining activity,70%
CN(c1ncccc1CNc1nc(Nc2ccc3c(c2)CC(=O)N3)ncc1C(F)(F)F)S(C)(=O)=O,"enzyme activity, inhibitor",1 µM,inhibition,88.5%
CS(=O)(=O)N1CCCC(NC(=O)[C@H](CCC2CCCCC2)NC(=O)c2ccc(CNc3ncnc4c3nnn4-c3ccccc3)cc2)C1 (stereo partly shown),"cell-free assay, competition with immobilised ligand",0.1 µM,remaining binding,100%
O=C1Nc2ccc(Cl)cc2C1=Cc1cc(Cl)c(O)c(Cl)c1,cell-free assay,0.5 µM,remaining signal,88.7%
COc1cc(Nc2cnc(C#N)c(O[C@H](C)CN(C)C)n2)ncc1-c1cnn(C)c1,"enzyme activity, inhibitor, radiometric",1 µM,remaining activity,87%
CSc1cccnc1N1CCN(Cc2nc3ccccc3[nH]2)CC1,"cell-free assay, competition with immobilised ligand",1 µM,remaining binding,100%
C=CC(=O)Nc1cc(Nc2nccc(Nc3cc(Cl)c(F)cc3C(C)(C)O)n2)c(OC)cc1N1CC[C@@H](N(C)C)C1,"enzyme activity, inhibitor",1 µM,inhibition,5%
Cn1c(=O)n(-c2ccc(C(C)(C)C#N)cc2)c2c3cc(-c4cnc5ccccc5c4)ccc3ncc21,"enzyme activity, inhibitor",10 µM,remaining activity,87%
O=C1NC(c2ccccn2)Sc2ccccc21 (stereo not shown),"cell-free assay, competition with immobilised ligand",1 µM,remaining binding,84%
Cc1[nH]c(/C=C2\C(=O)Nc3ccc(F)cc32)c(C)c1C(=O)N[C@H]1CCN(C(=O)N(C)C)C1,"enzyme activity, inhibitor",0.1 µM,remaining activity,109%
Cc1ccc(Nc2nccc(N(C)c3ccc4c(C)n(C)nc4c3)n2)cc1S(N)(=O)=O,"enzyme activity, inhibitor",0.3 µM,inhibition,-17%
CCCOc1ccc(OC)c(F)c1C(=O)c1ccc(C(=O)N[C@@H]2CNC[C@H]2NC(=O)c2ccc3[nH]ncc3c2)cc1,"enzyme activity, inhibitor",10 µM,remaining activity,90%
CNC(=O)c1cc(Oc2ccc(NC(=O)Nc3ccc(Cl)c(C(F)(F)F)c3)cc2)ccn1,"enzyme activity, inhibitor",10 µM,inhibition,-9%
CCN(CC)c1ccc(C2=NNC(=O)CC2C)cc1[N+](=O)[O-] (stereo not shown),"enzyme activity, inhibitor",10 µM,remaining activity,98%
Cc1sc(C(=O)NC2COC2)cc1-n1cc(NC(=O)Nc2c(F)cccc2Cl)cn1,"enzyme activity, inhibitor",10 µM,remaining activity,106%
N#CCCc1ccc2c(c1)-c1[nH]c3ccc([N+](=O)[O-])cc3c1CC(=O)N2,cell-free assay,0.5 µM,remaining signal,86.4%
CC/C(=N\NC(=O)NCc1cccc(O)c1)c1ccc(O)c(C)c1O,"enzyme activity, inhibitor",0.1 µM,inhibition,10.6%
CCc1ccccc1C(=O)Nc1n[nH]c2c(C)c(F)c(C3C(C#N)=C(C)N(C)C(C)=C3C#N)cc12,"cell-free assay, competition with immobilised ligand",1 µM,remaining binding,100%
CCN(CC)CCNC(=O)c1c(C)[nH]c(/C=C2\C(=O)Nc3ccc(F)cc32)c1C,"enzyme activity, inhibitor",0.1 µM,remaining activity,90%
CN(c1ccnc(CNc2nc(Nc3ccc4c(c3)CC(=O)N4)ncc2C(F)(F)F)n1)S(C)(=O)=O,"cell-free assay, competition with immobilised ligand",1 µM,remaining binding,52%
Cc1ccc(C(=O)NCc2ccsc2)cc1C#Cc1cn(C(C)C)c2ncnc(N)c12,"enzyme activity, inhibitor",1 µM,activity vs control,102%
COc1cc(-c2cc(-c3ccc(N4CCNCC4)cc3)cnc2C)cc(OC)c1OC,"enzyme activity, inhibitor",1 µM,inhibition,4%
COc1cccc(CNC(=O)c2nc3scc(COCc4ccc(C(=O)O)cc4)c3c(=O)[nH]2)c1,"cell-free assay, competition with immobilised ligand",1 µM,remaining binding,100%
CC(C)(C)c1nc(-c2cccc(NS(=O)(=O)c3c(F)cccc3F)c2F)c(-c2ccnc(N)n2)s1,"enzyme activity, inhibitor, radiometric",1 µM,remaining activity,68%
CS(=O)(=O)Nc1cccc(-c2csc(NC(=O)CSc3nc4nccnc4c(=O)n3CCc3ccccc3)n2)c1,"enzyme activity, inhibitor",10 µM,inhibition,4%
CCN(CC)CCNC(=O)c1c(C)[nH]c(/C=C2\C(=O)Nc3ccc(F)cc32)c1C,"enzyme activity, inhibitor",10 µM,inhibition,55%
COc1cc2ncnc(Nc3ccc(F)c(Cl)c3)c2cc1OCCCN1CCOCC1,cell-free assay,0.5 µM,remaining signal,90.2%
Cc1c[nH]c2nccc(Oc3c(F)cc(Nc4cc(Cl)nc(N)n4)cc3F)c12,"cell-free assay, competition with immobilised ligand",0.1 µM,remaining binding,100%
CS(=O)(=O)CCNCc1ccc(-c2ccc3ncnc(Nc4ccc(OCc5cccc(F)c5)c(Cl)c4)c3c2)o1,cell-free assay,0.5 µM,remaining signal,89.9%
Nc1nc(Nc2ccccc2)sc1C(=O)c1c(F)cccc1F,"enzyme activity, inhibitor",10 µM,remaining activity,47%
